According to ChEMBL document CHEMBL2029249, “N-Methyl-3-(tetrahydro-2H-pyran-4-yl)-2,3,4,9-tetrahydro-1H-carbazole-6-carboxamides as a novel class of cannabinoid receptors agonists with low CNS penetration” (Bioorg Med Chem Lett, 2012):
Converted amounts (≈) assume the structure as drawn.

Experiments:
Cannabinoid receptor 1 [1] = target: T1, Cannabinoid receptor 1 (Homo sapiens, UniProt P21554); assay: Displacement of [3H]CP55940 from human CB1 receptor expressed in HEK293 cells; format: cell-based
Cannabinoid receptor 2 = Cannabinoid receptor 2 (Homo sapiens, UniProt P34972); assay: Binding affinity to human CB2 receptor
Cannabinoid receptor 1 [2] = target: T1, Cannabinoid receptor 1; assay: Agonist activity at human CB1 receptor expressed in HEK293 cells assessed as [35S]GTPgamma binding; format: functional, cell-based
Cannabinoid receptor 1 [3] = target: T1, Cannabinoid receptor 1; assay: Agonist activity at human CB1 receptor expressed in HEK293 cells assessed as [35S]GTPgamma binding relative to WIN55212-2; format: functional, cell-based
In short: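 GTPγ35S binding on membranes from HEK293 EBNA cells stably transfected with cloned human CB1; Emax relative to WIN55,212-2 as reference agonist; means of at least three measurements.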

[4] = Intrinsic clearance in human liver microsomes at 1 uM in presence of NADPH; format: ADME, Microsome; conditions: read-out: CLH
[5] = Thermodynamic solubility of the compound at pH 7.4; conditions: buffer
[6] = Apparent permeability from apical to basal side of human Caco2 cells at 10 uM; conditions: Caco-2
[7] = Terminal half life in Sprague-Dawley rat at 2 umol/kg, iv; format: ADME, organism-based; conditions: in vivo, read-out: beta t1/2 (converted)
[8] = Volume of distribution at steady state in Sprague-Dawley rat at 2 umol/kg, iv; format: ADME, organism-based; conditions: in vivo, read-out: Vdss
[9] = Clearance in Sprague-Dawley rat at 2 umol/kg, iv; format: ADME, organism-based; conditions: in vivo
[10] = Tmax in Sprague-Dawley rat at 9 umol/kg, po; format: ADME, organism-based; conditions: in vivo
[11] = Cmax in Sprague-Dawley rat at 9 umol/kg, po; format: ADME, organism-based; set-up: dose 9 umol/kg, route oral; conditions: in vivo
[12] = Oral bioavailability in Sprague-Dawley rat at 9 umol/kg; format: ADME, organism-based; conditions: in vivo
[13] = Plasma protein binding in Sprague-Dawley rat; format: ADME, cell-free; conditions: read-out: PPB (converted)
Cytochrome P450 1A2 = target: T2, Cytochrome P450 1A2 (Homo sapiens, UniProt P05177); assay: Inhibition of CYP1A2 in human liver microsomes; format: ADME, Microsome
T2 sequence (P05177 whole entry): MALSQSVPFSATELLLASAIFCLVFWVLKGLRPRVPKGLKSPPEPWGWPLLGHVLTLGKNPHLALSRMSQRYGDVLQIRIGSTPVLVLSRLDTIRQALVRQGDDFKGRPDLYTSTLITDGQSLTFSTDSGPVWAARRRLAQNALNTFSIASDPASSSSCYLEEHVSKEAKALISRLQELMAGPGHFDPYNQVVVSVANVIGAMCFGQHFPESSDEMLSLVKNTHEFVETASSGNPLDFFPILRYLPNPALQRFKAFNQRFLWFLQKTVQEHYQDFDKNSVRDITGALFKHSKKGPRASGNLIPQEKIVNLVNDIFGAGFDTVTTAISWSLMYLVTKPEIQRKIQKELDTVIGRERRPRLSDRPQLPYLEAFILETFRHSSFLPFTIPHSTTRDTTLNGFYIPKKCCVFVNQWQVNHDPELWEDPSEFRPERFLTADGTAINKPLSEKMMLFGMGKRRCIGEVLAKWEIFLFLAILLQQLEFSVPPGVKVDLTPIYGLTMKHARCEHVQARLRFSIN

Cytochrome P450 2C9 = Cytochrome P450 2C9 (Homo sapiens, UniProt P11712); assay: Inhibition of CYP2C9 in human liver microsomes; format: ADME, Microsome
Cytochrome P450 2C19 = Cytochrome P450 2C19 (Homo sapiens, UniProt P33261); assay: Inhibition of CYP2C19 in human liver microsomes; format: ADME, Microsome
In short: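 IC50 determined in human liver microsomes as part of a five-isoform panel (CYP1A2, CYP2C9, CYP2C19, CYP2D6, CYP3A4) to assess drug-interaction potential.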

Cytochrome P450 2D6 = Cytochrome P450 2D6 (Homo sapiens, UniProt P10635); assay: Inhibition of CYP2D6 in human liver microsomes; format: ADME, Microsome
Cytochrome P450 3A4 = Cytochrome P450 3A4 (Homo sapiens, UniProt P08684); assay: Inhibition of CYP3A4 in human liver microsomes; format: ADME, Microsome
Rattus norvegicus = assay: Analgesic activity in sc dosed rat assessed as reversal of carrageenan-induced heat hyperalgesia; format: functional, organism-based
In short: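 Rat carrageenan inflammatory pain model; reversal of heat hyperalgesia after subcutaneous dosing at 10, 30 and 100 µmol/kg.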

Plasma [14] = assay: Plasma concentration in rat carrageenan inflammatory pain model at 10 umol/kg, sc; format: ADME, cell-free
In short: (§1)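 Rats in carrageenan inflammatory pain model dosed sc at 10, 30 or 100 µmol/kg; total plasma and brain levels by protein precipitation with ACN (brain homogenised first), centrifugation 9000g, 30 min, 4 °C, then reversed-phase LC-electrospray MS/MS against a serial-dilution calibration curve.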

Plasma [15] = assay: Plasma concentration in rat carrageenan inflammatory pain model at 30 umol/kg, sc; format: ADME, cell-free; in short: as §1
Plasma [16] = assay: Plasma concentration in rat carrageenan inflammatory pain model at 100 umol/kg, sc; format: ADME, cell-free; in short: as §1
Brain = assay: Drug uptake in carrageenan inflammatory pain model of rat brain at 10 to 100 umol/kg, sc; format: ADME, organism-based; conditions: in vivo; in short: as §1
[17] = Intrinsic clearance in rat liver microsomes; format: ADME, Microsome; conditions: read-out: CLH
In short: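 Rat liver microsomes; intrinsic clearance expressed per mg microsomal protein.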

[18] = Ratio of drug level in brain to plasma in rat by microdialysis assay

T1 sequence (P21554 whole entry): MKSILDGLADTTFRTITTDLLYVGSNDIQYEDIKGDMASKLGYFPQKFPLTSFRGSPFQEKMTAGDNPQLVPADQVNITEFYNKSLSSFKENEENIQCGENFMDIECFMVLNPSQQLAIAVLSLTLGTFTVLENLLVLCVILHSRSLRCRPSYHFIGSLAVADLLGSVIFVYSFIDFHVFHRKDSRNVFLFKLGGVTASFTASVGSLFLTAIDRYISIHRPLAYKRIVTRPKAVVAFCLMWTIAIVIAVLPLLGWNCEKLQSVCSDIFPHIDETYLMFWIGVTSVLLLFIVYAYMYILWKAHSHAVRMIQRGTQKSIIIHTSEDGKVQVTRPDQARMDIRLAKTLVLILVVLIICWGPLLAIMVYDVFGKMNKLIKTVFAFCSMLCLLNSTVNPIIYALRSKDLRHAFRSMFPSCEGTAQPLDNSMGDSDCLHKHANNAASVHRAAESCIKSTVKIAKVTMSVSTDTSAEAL
Cytochrome P450 2D6, sequence (P10635 whole entry): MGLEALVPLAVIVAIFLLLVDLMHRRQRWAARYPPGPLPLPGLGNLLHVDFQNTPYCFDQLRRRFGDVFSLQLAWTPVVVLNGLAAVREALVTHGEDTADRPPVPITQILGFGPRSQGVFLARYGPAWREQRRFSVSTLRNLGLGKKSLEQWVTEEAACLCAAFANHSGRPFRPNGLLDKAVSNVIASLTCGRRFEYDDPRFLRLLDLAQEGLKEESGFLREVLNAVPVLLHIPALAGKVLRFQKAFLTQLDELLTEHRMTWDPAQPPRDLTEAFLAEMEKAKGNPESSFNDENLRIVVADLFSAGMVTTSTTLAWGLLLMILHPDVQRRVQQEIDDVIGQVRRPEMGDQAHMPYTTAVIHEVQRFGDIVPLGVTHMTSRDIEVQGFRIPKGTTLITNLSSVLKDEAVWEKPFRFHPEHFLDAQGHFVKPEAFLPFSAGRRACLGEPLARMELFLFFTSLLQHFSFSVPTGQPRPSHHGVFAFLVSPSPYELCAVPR
Cytochrome P450 2C19, sequence (P33261 whole entry, canonical isoform): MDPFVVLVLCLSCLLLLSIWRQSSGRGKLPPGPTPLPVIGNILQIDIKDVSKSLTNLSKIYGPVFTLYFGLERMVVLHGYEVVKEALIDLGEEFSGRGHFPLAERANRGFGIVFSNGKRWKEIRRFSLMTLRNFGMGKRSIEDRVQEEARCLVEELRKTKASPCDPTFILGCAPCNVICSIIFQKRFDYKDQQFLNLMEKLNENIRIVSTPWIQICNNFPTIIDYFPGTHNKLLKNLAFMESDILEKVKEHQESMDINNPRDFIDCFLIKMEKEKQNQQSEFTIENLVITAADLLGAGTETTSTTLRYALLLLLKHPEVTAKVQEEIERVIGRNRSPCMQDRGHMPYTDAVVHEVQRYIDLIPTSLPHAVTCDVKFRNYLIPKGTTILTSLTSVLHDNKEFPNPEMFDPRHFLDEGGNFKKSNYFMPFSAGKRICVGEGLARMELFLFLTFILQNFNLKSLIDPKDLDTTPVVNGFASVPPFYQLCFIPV
Cytochrome P450 3A4, sequence (P08684 whole entry): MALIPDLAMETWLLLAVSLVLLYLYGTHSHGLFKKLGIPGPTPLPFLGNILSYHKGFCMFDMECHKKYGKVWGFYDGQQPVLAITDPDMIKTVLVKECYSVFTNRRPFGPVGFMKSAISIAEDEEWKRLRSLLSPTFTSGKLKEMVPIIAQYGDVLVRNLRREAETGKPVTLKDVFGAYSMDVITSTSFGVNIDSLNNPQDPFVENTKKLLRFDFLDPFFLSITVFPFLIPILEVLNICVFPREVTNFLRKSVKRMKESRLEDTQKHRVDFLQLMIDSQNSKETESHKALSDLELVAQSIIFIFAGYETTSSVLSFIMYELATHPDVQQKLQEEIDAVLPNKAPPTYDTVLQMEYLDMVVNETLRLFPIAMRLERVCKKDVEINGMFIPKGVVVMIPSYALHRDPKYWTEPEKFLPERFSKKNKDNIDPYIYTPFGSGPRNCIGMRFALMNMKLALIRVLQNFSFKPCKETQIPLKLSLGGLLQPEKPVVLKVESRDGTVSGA
Cytochrome P450 2C9, sequence (P11712 whole entry): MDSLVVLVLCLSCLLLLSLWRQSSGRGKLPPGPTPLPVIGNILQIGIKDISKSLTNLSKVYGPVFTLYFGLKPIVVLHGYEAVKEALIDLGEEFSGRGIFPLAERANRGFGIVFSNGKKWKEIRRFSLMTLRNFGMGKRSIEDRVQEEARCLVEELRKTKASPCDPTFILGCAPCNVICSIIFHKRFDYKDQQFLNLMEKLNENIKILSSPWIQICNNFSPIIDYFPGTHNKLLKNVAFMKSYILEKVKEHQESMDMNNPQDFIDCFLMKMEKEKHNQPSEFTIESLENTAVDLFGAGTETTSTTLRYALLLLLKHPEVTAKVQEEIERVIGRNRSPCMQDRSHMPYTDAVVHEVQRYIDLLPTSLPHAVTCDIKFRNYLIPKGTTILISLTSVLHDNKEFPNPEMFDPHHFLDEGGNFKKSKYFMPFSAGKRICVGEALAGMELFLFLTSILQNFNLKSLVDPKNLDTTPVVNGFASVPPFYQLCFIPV
Cannabinoid receptor 2, sequence (P34972 whole entry): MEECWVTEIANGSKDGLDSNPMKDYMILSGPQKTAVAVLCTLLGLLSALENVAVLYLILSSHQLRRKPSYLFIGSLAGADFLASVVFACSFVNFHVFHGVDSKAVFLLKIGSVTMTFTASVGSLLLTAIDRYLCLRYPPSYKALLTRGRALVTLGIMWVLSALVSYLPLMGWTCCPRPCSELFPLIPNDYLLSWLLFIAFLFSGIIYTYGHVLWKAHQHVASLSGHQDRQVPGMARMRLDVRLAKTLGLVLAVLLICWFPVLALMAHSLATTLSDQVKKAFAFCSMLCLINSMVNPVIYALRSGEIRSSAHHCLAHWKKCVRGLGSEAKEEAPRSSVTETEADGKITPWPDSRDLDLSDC

SMILES: CNC(=O)CCCN(C)C(=O)c1ccc2c(c1)c1c(n2C)CC[C@@H](C2CCOCC2)C1
- Ki (Cannabinoid receptor 1 [1]): 29.3 nM
- Ki (Cannabinoid receptor 2): 15.5 nM
- EC50 (Cannabinoid receptor 1 [2]): 51.4 nM
- Emax (Cannabinoid receptor 1 [3]): 116%
- microsomal CLint at 1 µM [4]: 26 µL/min/mg
- solubility thermodynamic [5]: 1120 µM (≈ 478 µg/mL)
- Papp A→B at 10 µM [6]: 12 ×10⁻⁶ cm/s
- half-life [7]: 2.4 h
- Vd [8]: 0.3 L/kg
- clearance [9]: 2.8 mL/min/kg
- Tmax [10]: 2.2 h
- Cmax [11]: 6.3 µM
- bioavailability [12]: 100%
- fraction unbound [13]: 0.021
- INH (Cytochrome P450 1A2): > 20 µM
- IC50 (Cytochrome P450 2C9): 7000 nM
- INH (Cytochrome P450 2C19): > 20 µM
- INH (Cytochrome P450 2D6): > 20 µM
- INH (Cytochrome P450 3A4): > 20 µM
- Activity (Rattus norvegicus): Dose-dependent effect
- concentration (Plasma [14]): 6.9 µM
- concentration (Plasma [15]): 9.1 µM
- concentration (Plasma [16]): 50.7 µM
- Drug uptake (Brain): Not Active
- microsomal CLint [17]: 61 µL/min/mg
- Kp [18]: 0.02
